Drawing on PubChem BioAssay, this text covers GFP response vs DMSO, GFP response relative to DMSO and GFP response, % of DMSO for 17 molecules.

Structures are written as SMILES. The source made the active and inactive calls.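 How the source made its calls, unless noted: active means GFP response above 150% of the DMSO level; inconclusive means fewer than 70 events counted for a yeast strain; inactive means the rest.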

Assay [1] is described as follows: RPL19A-GFP modulators, yeast TOR pathway, confirmation, cell-based, S. cerevisiae, flow cytometry, cherry picks, mother/daughter gates (AID 2270;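 active means GFP response below 50% of the DMSO control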). Particulars: S. cerevisiae RPL19A-GFP strain, 3 h, at 10 µM, stronger effect = lower value, 100 = same GFP as DMSO wells. For orientation: Flow cytometry measures light scatter and fluorescence of single cells or particles in a stream.

Assay [2] is described as follows: LAP4-GFP expression modulators in yeast, confirmation, cell-based, cherry picks, flow cytometry, mother/daughter gates (AID 2271;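 active means GFP response above 150% of the DMSO control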;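 further: ratio of sample to DMSO plate mean so 100% equals DMSO level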). The note with it: S. cerevisiae LAP4-GFP strain, 3 h, at 10 µM, stronger effect = higher value, 100 means same as DMSO control. In outline:
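Material – Alexa Fluor 633-labelled Saccharomyces cerevisiae GFP-fusion strain, single-plex · Incubation – compound exposure 3 h at 30 °C, end-over-end rotation · Measured by – GFP by flow cytometry · Measure – median GFP fluorescence as percent of plate-mean DMSO wells · Control set – positive rapamycin (400 ng/mL), negative DMSO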

Assay [3] in a line: modulators of MEP2-GFP levels in yeast, confirmation, S. cerevisiae, flow cytometry GFP, cherry picks (AID 2272;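 active means GFP response above 150% of the DMSO control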;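 further: ratio of well signal to plate DMSO mean so 100% equals DMSO level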). Particulars: S. cerevisiae MEP2-GFP strain, 3 h, at 10 µM, stronger effect = higher value.
A short description of assay [4]: AGP1-GFP expression modulators, hit retest, confirmation, cell-based, flow cytometry, S. cerevisiae, cherry picks (AID 2273).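 Further: median GFP channel fluorescence over the whole cell population gate.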 Particulars: S. cerevisiae AGP1-GFP strain, 3 h, at 10 µM.
The nature of assay [5]: modulators of CIT2-GFP expression in yeast, confirmation, S. cerevisiae, GFP fusion, cherry picks, mother/daughter gates (AID 2274). Particulars: S. cerevisiae CIT2-GFP strain, flow cytometry, 3 h, at 10 µM, stronger effect = higher value.
The mark [6] stands for this setting: measured here: daughter cell gate.
Where [7] appears, read: measured here: mother cell gate.
The mark [8] stands for this setting: measured here: daughter cell gate response.
Where [9] appears, read: measured here: mother cell gate response.

`CCOC(=O)c1cnn(-c2cc(C)nc3c(-c4ccccc4)c(C)nn23)c1N`: the GFP response vs DMSO in assay [1] was 96.6% (inactive); in assay [1] (setting [6]) it was 97.4%; in assay [1] (setting [7]) it was 96.6%; in assay [3] it was 105% (inactive). Also, the GFP response relative to DMSO in assay [2] is 95.4% (inactive); in assay [2] (setting [8]), 96%; in assay [2] (setting [9]), 94%. For the same molecule, the GFP response, % of DMSO was 94.3% (inactive) in assay [4], 98.3% (inactive) in assay [5], 99.1% in assay [5] (setting [6]) and 97.3% in assay [5] (setting [7]).
Turning to `O=C(O)c1ccc(Sc2ccccn2)c([N+](=O)[O-])c1`, the GFP response vs DMSO is 98% (inactive) in assay [1], 99.1% in assay [1] (setting [6]), 98.2% in assay [1] (setting [7]) and 102% (inactive) in assay [3]. Moreover, the GFP response relative to DMSO in assay [2] is 96.7% (inactive); in assay [2] (setting [8]), 97.6%; in assay [2] (setting [9]) it was 95.1%. In addition, the GFP response, % of DMSO was 97% (inactive) in assay [4], 99.7% (inactive) in assay [5], 101% in assay [5] (setting [6]) and 98.5% in assay [5] (setting [7]).
With `COc1cccc(-c2nnc(NC(=O)c3ccc(S(=O)(=O)N4CCOCC4)cc3)o2)c1`, the GFP response vs DMSO in assay [1] is 97.6% (inactive); in assay [1] (setting [6]), 97.8%; in assay [1] (setting [7]), 96.5%; in assay [3], 101% (inactive). Besides, the GFP response relative to DMSO is 97.7% (inactive) in assay [2], 99% in assay [2] (setting [8]) and 97.4% in assay [2] (setting [9]). For the same molecule, the GFP response, % of DMSO in assay [4] is 100% (inactive); in assay [5], 100% (inactive); in assay [5] (setting [6]) it was 99.3%; in assay [5] (setting [7]) it was 100%.
In the case of `COc1ccc(N2C(=O)c3cccc4cccc(c34)C2=O)nn1`, the GFP response vs DMSO in assay [1] is 98% (inactive); in assay [1] (setting [6]), 97.3%; in assay [1] (setting [7]) it was 98.7%; in assay [3] it was 97.8% (inactive). The GFP response relative to DMSO in assay [2] was 89% (inactive); in assay [2] (setting [8]) it was 91%; in assay [2] (setting [9]), 91.1%. The GFP response, % of DMSO is 98% (inactive) in assay [4], 92.6% (inactive) in assay [5], 93.2% in assay [5] (setting [6]) and 91.2% in assay [5] (setting [7]).
With `O=C(OCc1ccco1)c1ccc(S(=O)(=O)N2CCCCC2)cc1`, the GFP response vs DMSO was 101% (inactive) in assay [1], 97.9% in assay [1] (setting [6]), 101% in assay [1] (setting [7]) and 99% (inactive) in assay [3]. Also, the GFP response relative to DMSO in assay [2] was 98.2% (inactive); in assay [2] (setting [8]), 97.5%; in assay [2] (setting [9]), 98.4%. Besides, the GFP response, % of DMSO in assay [4] was 96.1% (inactive); in assay [5], 102% (inactive); in assay [5] (setting [6]), 99.2%; in assay [5] (setting [7]), 91.9%.
For `Cc1ccc(S(=O)(=O)N2CC3CCC2C3)cc1` (configuration not stated), the GFP response vs DMSO in assay [1] was 101% (inactive); in assay [1] (setting [6]) it was 100%; in assay [1] (setting [7]), 104%; in assay [3], 97.8% (inactive). Besides, the GFP response relative to DMSO in assay [2] is 97.4% (inactive); in assay [2] (setting [8]), 97.2%; in assay [2] (setting [9]), 99.3%. Moreover, the GFP response, % of DMSO was 97.4% (inactive) in assay [4], 112% (inactive) in assay [5], 110% in assay [5] (setting [6]) and 114% in assay [5] (setting [7]).
Take `Cc1ccc(-c2ccc(CCC(=O)O)o2)cc1`: the GFP response vs DMSO in assay [1] was 102% (inactive); in assay [1] (setting [6]) it was 95.9%; in assay [1] (setting [7]), 101%; in assay [3], 95.7% (inactive). Moreover, the GFP response relative to DMSO is 147% (inactive) in assay [2], 139% in assay [2] (setting [8]) and 150% in assay [2] (setting [9]). For the same molecule, the GFP response, % of DMSO in assay [4] was 94.8% (inactive); in assay [5], 90% (inactive); in assay [5] (setting [6]), 85%; in assay [5] (setting [7]) it was 90.2%.
`COc1ccc(N2CCN(C(=O)c3ccccc3)CC2)c([N+](=O)[O-])c1`: the GFP response vs DMSO in assay [1] was 101% (inactive); in assay [1] (setting [6]), 98.8%; in assay [1] (setting [7]), 103%; in assay [3], 107% (inactive). Besides, the GFP response relative to DMSO in assay [2] was 106% (inactive); in assay [2] (setting [8]) it was 104%; in assay [2] (setting [9]) it was 108%. For the same molecule, the GFP response, % of DMSO in assay [4] is 102% (inactive); in assay [5] it was 91.5% (inactive); in assay [5] (setting [6]), 93.8%; in assay [5] (setting [7]), 96.8%.
For `Cc1[nH][nH]c(=O)c1C(c1ccc(N(C)C)c(Br)c1)c1c(C)[nH][nH]c1=O`, the GFP response vs DMSO in assay [1] is 99.3% (inactive); in assay [1] (setting [6]), 98%; in assay [1] (setting [7]) it was 99.2%; in assay [3], 104% (inactive). Also, the results for the GFP response relative to DMSO in assay [2], in assay [2] (setting [8]) and in assay [2] (setting [9]) were 116% (inactive), 115% and 114%, respectively. Moreover, the GFP response, % of DMSO in assay [4] was 105% (inactive); in assay [5], 96.4% (inactive); in assay [5] (setting [6]), 96.4%; in assay [5] (setting [7]), 94.5%.
As to `COc1ccc(OC)c(S(=O)(=O)N2Cc3ccccc3CC2C(=O)O)c1` (configuration not stated), the GFP response vs DMSO is 100% (inactive) in assay [1], 101% in assay [1] (setting [6]), 99.4% in assay [1] (setting [7]) and 106% (inactive) in assay [3]. In addition, the GFP response relative to DMSO in assay [2] is 104% (inactive); in assay [2] (setting [8]), 101%; in assay [2] (setting [9]), 106%. The GFP response, % of DMSO in assay [4] was 102% (inactive); in assay [5], 101% (inactive); in assay [5] (setting [6]) it was 103%; in assay [5] (setting [7]), 103%.
As for `CCOc1ccccc1/C=C/C(=O)c1ccc(Cl)cc1`, the GFP response vs DMSO is 98.2% (inactive) in assay [1], 97.1% in assay [1] (setting [6]), 98.5% in assay [1] (setting [7]) and 98.3% (inactive) in assay [3]. For the same molecule, the GFP response relative to DMSO is 99.2% (inactive) in assay [2], 99.2% in assay [2] (setting [8]) and 97.2% in assay [2] (setting [9]). In addition, the GFP response, % of DMSO in assay [4] was 102% (inactive); in assay [5], 103% (inactive); in assay [5] (setting [6]) it was 103%; in assay [5] (setting [7]), 102%.
As to `COc1ccc(N=Nc2ccc(O)c3ncccc23)cc1`, the GFP response vs DMSO in assay [1] was 99.5% (inactive); in assay [1] (setting [6]), 100%; in assay [1] (setting [7]), 98.8%; in assay [3] it was 116% (inactive). Moreover, the GFP response relative to DMSO in assay [2] is 199% (active); in assay [2] (setting [8]), 189%; in assay [2] (setting [9]) it was 200%. Further, the GFP response, % of DMSO in assay [4] was 94.5% (inactive); in assay [5], 109% (inactive); in assay [5] (setting [6]), 113%; in assay [5] (setting [7]) it was 103%.
For `C(=N\Nc1nc(-c2cccnc2)nc2ccccc12)/c1ccccc1`, the GFP response vs DMSO in assay [1] is 101% (inactive); in assay [1] (setting [6]), 101%; in assay [1] (setting [7]) it was 102%; in assay [3] it was 102% (inactive). Besides, the GFP response relative to DMSO is 99.2% (inactive) in assay [2], 99.2% in assay [2] (setting [8]) and 98.3% in assay [2] (setting [9]). Moreover, the GFP response, % of DMSO in assay [4] was 95.6% (inactive); in assay [5], 104% (inactive); in assay [5] (setting [6]), 105%; in assay [5] (setting [7]) it was 103%.
As to `Cc1ccccc1C(=O)NNC(=S)NC(=O)c1ccc(Cl)cc1Cl`, the GFP response vs DMSO in assay [1] was 104% (inactive); in assay [1] (setting [6]) it was 105%; in assay [1] (setting [7]) it was 104%; in assay [3], 118% (inactive). Further, the GFP response relative to DMSO was 143% (inactive) in assay [2], 124% in assay [2] (setting [8]) and 140% in assay [2] (setting [9]). In addition, the GFP response, % of DMSO in assay [4] was 97.1% (inactive); in assay [5] it was 101% (inactive); in assay [5] (setting [6]), 109%; in assay [5] (setting [7]), 94.5%.
For the molecule `O=C(CSc1nnc(-c2ccccn2)n1Cc1ccccc1)N1CCOCC1`, the GFP response vs DMSO in assay [1] is 103% (inactive); in assay [1] (setting [6]) it was 102%; in assay [1] (setting [7]), 102%; in assay [3], 108% (inactive). For the same molecule, the GFP response relative to DMSO was 105% (inactive) in assay [2], 107% in assay [2] (setting [8]) and 105% in assay [2] (setting [9]). The GFP response, % of DMSO in assay [4] was 101% (inactive); in assay [5], 104% (inactive); in assay [5] (setting [6]), 105%; in assay [5] (setting [7]) it was 105%.
Turning to `Cc1cc(N2CCCCC2)n2ncc(-c3ccccc3)c2n1`, the GFP response vs DMSO in assay [1] was 97.6% (inactive); in assay [1] (setting [6]), 97.3%; in assay [1] (setting [7]) it was 98.4%; in assay [3], 95.7% (inactive). Further, the figures for the GFP response relative to DMSO in assay [2], in assay [2] (setting [8]) and in assay [2] (setting [9]) were 102% (inactive), 106% and 102%, respectively. The GFP response, % of DMSO in assay [4] was 95.2% (inactive); in assay [5], 104% (inactive); in assay [5] (setting [6]), 103%; in assay [5] (setting [7]), 103%.
As for `O=C(COc1ccc(F)cc1Cl)Nc1nc(-c2ccccn2)cs1`, the GFP response vs DMSO in assay [1] was 98% (inactive); in assay [1] (setting [6]) it was 94.7%; in assay [1] (setting [7]), 97.1%; in assay [3], 110% (inactive). The GFP response relative to DMSO in assay [2] is 132% (inactive); in assay [2] (setting [8]) it was 132%; in assay [2] (setting [9]) it was 137%. In addition, the GFP response, % of DMSO in assay [4] is 98.8% (inactive); in assay [5], 94.4% (inactive); in assay [5] (setting [6]), 97.6%; in assay [5] (setting [7]) it was 89.3%.
